Measured values reported in PubChem BioAssay.
Unmarked numbers belong to inactive results. Results filed as inconclusive are left out. Activity calls are given as the source filed them.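 How the source made its calls, unless noted: active means viability increase at or above a cutoff of the median across tested compounds plus 3 SD (cut at about 8.5% in these data, passing the limit was not always enough); inconclusive means some gains above the cutoff, reason not given; inactive means the rest.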

Experiments:
[1] = OD615 S. cerevisiae growth inhibition, permissive medium, pilot counter-assay, permissive growth control for S. cerevisiae lifespan shortening project (AID 705;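 active means growth inhibition above 25% in both replicates, a cutoff set 3 SD above the mean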); conditions: OD615, 24 h, at 10 µM, stronger effect = higher value
In short: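 assay system = Saccharomyces cerevisiae strain carrying genetically modified DeaD replicative-lifespan system | medium = SC raffinose/galactose permissive medium | dosing = 10 µM single dose, 0.25% DMSO | schedule = 24 h compound exposure at 30 °C after 4 h pre-growth | measured by = OD at 615 nm | read-out basis = growth inhibition from lowered OD615 after 24 h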

[2] = Restrictive medium S. cerevisiae growth inhibition, OD615, pilot screen of yeast lifespan reduction project, restrictive growth control (AID 706;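 active means growth inhibition above a set limit, 3 SD over mean compound inhibition, in both replicates, cut at about 43% in these data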;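 further: modified DeaD lifespan yeast strain shifted to restrictive glucose medium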); conditions: OD615, 48 h, at 10 µM, stronger effect = higher value
In short: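 Buffer or medium: CSMM-D glucose medium. Material: genetically modified Saccharomyces cerevisiae, DeaD replicative lifespan assay strain. Times: 48 h compound exposure at 30 °C. Measured by: optical density at 615 nm.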

[3] = viability gain of MRP-1-high H69AR cells under doxorubicin, pilot screen, MRP-1 activator project, CellTiter-Glo, duplicate (AID 807); conditions: H69AR viability with doxorubicin, CellTiter-Glo luminescence; at 10 µM; stronger effect = higher value;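 further: compound pretreatment 18-22 h then 72 h combined with doxorubicin; 0% = doxorubicin alone and 100% = vehicle without doxorubicin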
[4] = growth suppression of beta-catenin knockout HCT116, pilot screen, human colon tumor cells (AID 823;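 active means cell viability at or below a set limit in both duplicate runs, the limit being the all-compound median minus 4 SD, cut at about 23% in these data, passing the limit was not always enough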;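 further: 0% = wells killed by 20 µM Hyamine and 100% = untreated DMSO cell wells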); conditions: CellTiter-Glo, 60 h, at 10 µM, stronger effect = lower value
[5] = growth suppression of PTEN-deleted HCT116, pilot screen, cell-based, HCT116 clonal line, CellTiter-Glo (AID 824;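 active means viability at or below 27.92% in each of two runs, the all-compound median minus 4 SD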;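 further: 0% = 20 µM Hyamine control and 100% = vehicle cell control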); conditions: 60 h, at 10 µM, stronger effect = lower value
[6] = inhibitors of the yeast RAM network, pilot screen, dse1pr::URA3 reporter, 5-FOA selection (AID 869;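 active means inhibition over a set limit, the all-compound mean plus 3 SD, in both replicate runs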;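 further: 0% = DMSO wells with no growth and 100% = 10 µM 1-NA-PP1 with full growth; RAM network block rescues cells from 5-FOA so hits raise OD615 growth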); conditions: S. cerevisiae dse1pr::URA3 5-FOA growth, OD615, 2 d; at 10 µM; stronger effect = higher value; strain carries analog-sensitive mutant Cbk1 kinase
[7] = RAM signaling pathway blockade in yeast – S. cerevisiae, Pdr1DBD-CYC8 efflux-inhibited sensitized strain, primary screen (AID 1298;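 active means RAM network inhibition above 8.4% in each of two replicates, 3 SD over the compound average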;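 further: 0% = DMSO untreated cells without growth and 100% = 10 µM 1-NA-PP1 full growth; higher means more yeast growth rescued from 5-FOA killing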); conditions: S. cerevisiae cbk1-as DSE1-URA3 strain, 5-FOA growth OD615, 2 d; at 50 µM; stronger effect = higher value

SMILES | growth inhibition [1] [%] | growth inhibition [2] [%] | viability increase [3] [%] | viability [4] | viability [5] | inhibition [6] [%] | RAM network inhibition [7] [%]
O=S(=O)(NCC(c1cccnc1)N1CCN(c2ccc(F)cc2)CC1)c1cccs1 (configuration not stated) | -0.1 | -0.165 | -1.56 | 87.9% | 86.8% | 2.22 | 3.87
O=C(NCc1ccc2c(c1)OCO2)c1cc2c(s1)CSC2 | -4.81 | 3.8 | -1.75 | 99.2% | 95.5% | 1.75 | 0.94
O=C1CC(c2ccco2)CC2=C1C1c3ccccc3C(=O)N1c1ccccc1N2 (configuration not stated) | -9.63 | -5.43 | 3.98 | 7.74% (active) | 7.59% (active) | 1.36 | 4.2
COC(=O)C1(C)NC(=O)c2ccccc2N1 (configuration not stated) | -6.57 | -7.71 | -0.86 | 102% | 99.2% | 0.47 | 5.23
CCCCN1C(=O)/C(=C2\SC(N3CCCCC3)=NC2=O)c2ccccc21 | -4.39 | 14.6 | -2.31 | 48.4% | 45.8% | 1.53 | 3.38
C=CCNC(=O)c1c(Cl)cccc1Cl | -12.2 | 3.24 | -1.31 | 90.5% | 97.3% | 0.94 | 3.89
O=C(NCCOC(=O)c1ccc(C(=O)OCCNC(=O)c2ccccc2)o1)c1ccccc1 | 4.22 | 13.6 | 0.02 | 100% | 103% | 1.25 | 6.33
Cc1cc(C)n(S(=O)(=O)c2ccc(Cl)c(Cl)c2Cl)n1 | -8.03 | 4.29 | -4.34 | 86% | 84.6% | 1.17 | 3.65
COc1ccc(C(=O)NCC(c2cccnc2)N2CCN(c3ccccc3OC)CC2)cc1OC (configuration not stated) | -7.95 | -2.41 | -3.05 | 89.4% | 91% | 1.16 | 2.21
CCOC(=O)CSc1nc(N)nc(C)c1Br | -0.46 | -3.4 | -2.62 | 103% | 104% | 0.49 | 0.51
O=C(CSc1nc2c(cnn2-c2ccc(F)cc2)c(=O)[nH]1)N1CCCc2ccccc21 | -2.67 | -5.17 | -3.32 | 87.2% | 83% | 1.2 | 4.44
O=C(NCc1cccnc1)C1CC(=O)N(c2ccc(F)cc2)C1 (configuration not stated) | -18 | -11.7 | 1.27 | 93.8% | 101% | 0.485 | 2.83
CCCC(=O)N1CCN(c2ccc(C(=O)c3ccc(OC)c(Br)c3)cc2F)CC1 | -14.6 | -18.4 | -1.74 | 96.8% | 93.7% | 1.3 | 4.76
COc1ccc(C2NC(=O)NC(O)(C(F)(F)F)C2C(=O)c2ccc(C)cc2)cc1 (configuration not stated) | 6.2 | -7.89 | -2.35 | 100% | 95.1% | 0.56 | -1.03
OCCN1CCN(c2ncnc3ccc(Br)cc23)CC1 | -15.5 | 4.06 | -4.77 | 99.1% | 96.7% | -0.12 | -1.2
CCOc1ccc(/C=C\C(C)=N\O)cc1 | -0.67 | 0.775 | -2.74 | 90.3% | 96.3% | 0.065 | 2.82
COc1ccccc1N1C(=O)C2CC=CC(C)C2C1=O (configuration not stated) | -0.615 | 2.32 | -0.91 | 89.4% | 94% | 0.52 | 2.25
Cc1ccc(-c2ccc(CCC(=O)O)n2C(C)C)cc1 | 3.3 | -1.55 | -1.75 | 94.7% | 101% | 2.1 | 4.37

SMILES | growth inhibition [1] [%] | growth inhibition [2] [%] | viability increase [3] [%] | viability [4] | viability [5] | inhibition [6] [%] | RAM network inhibition [7] [%]
Nc1nc2n(n1)C(c1ccccc1)CC(c1ccc(F)cc1)N2 (configuration not stated) | -2.32 | 16.9 | -0.53 | 97.9% | 98.2% | 0.145 | 0.84
O=C(CS(=O)(=O)c1cn(Cc2ccccc2Cl)c2ccccc12)N1CCOCC1 | -3.44 | 2.78 | -4.39 | 79% | 76% | 3.23 | 5.08
C=CC(C)Sc1nc2c(c(=O)n(C)c(=O)n2C)n1Cc1ccccc1Cl (configuration not stated) | -3.12 | -2.02 | -3.37 | 100% | 99.3% | 0.785 | 5.22
Cc1nc2ccccc2c2oc(C(=O)NC3CC3)cc12 | -8 | 5.36 | -2.61 | 112% | 89.6% | 0.79 | -1.66
CCOC(=O)C1CCN(C(=O)c2ccc(Cl)c(NC3=NC4CS(=O)(=O)CC4S3)c2)CC1 (configuration not stated) | -13.6 | -14.5 | -0.09 | 107% | 89.4% | 1.65 | -0.37
CCC(=O)N/C(=N/c1nc(C)cc(C)n1)Nc1cccc(OC)c1 | -5.62 | -19.7 | -4.53 | 41.1% | 36.4% | 2.23 | 3.66
CCN(CC)S(=O)(=O)c1ccc(-c2nnco2)cc1 | -23.5 | -16.6 | -0.57 | 100% | 97.9% | 3.09 | 1.46
CCc1ccccc1NC(=O)c1onc(C)c1Cl | -5.87 | 1.99 | -0.41 | 108% | 97.7% | 2.18 | -1.13
NC(=O)NC1CCCc2c1[nH]c1ccc(Cl)cc21 (configuration not stated) | 1.64 | 3.78 | 0.04 | 89.9% | 87.3% | 1.15 | 0.26
Cc1cccc(CN2CCN(CC(=O)NCc3ccc(F)cc3)C2=O)c1 | -2.2 | -1.6 | 0.82 | 104% | 104% | 0.03 | 3.27
CCOC(=O)N1CCN(C(=O)CSc2nc3c(cnn3-c3ccccc3)c(=O)[nH]2)CC1 | -2.34 | -4.3 | -4.92 | 98.9% | 99% | 0.19 | -1.2
C=C(C)Cn1c(SCC(=O)O)nc2c1c(=O)[nH]c(=O)n2C | -15.9 | -14 | 1.02 | 96.7% | 98.8% | 0.63 | 3.24
O=C(CSc1nc2c(c(=O)n1-c1ccc(Cl)cc1)SCC2)NCc1ccco1 | -4.73 | -0.115 | -4.49 | 86.2% | 89% | 0.225 | 4.2
CCCOC(=O)c1ccc(-n2nnnc2SCC(=O)N2CCCCC2)cc1 | -11.6 | -5.64 | -0.35 | 80.3% | 86% | 0.595 | 0.04
O=C(COc1ccccc1)N1CCN(S(=O)(=O)c2cccs2)CC1 | -4.47 | -11 | -0.82 | 94% | 85.3% | 0.6 | 7.83
CCOC(=O)C(C)Sc1nnc(Cn2c(=O)sc3ccccc32)n1-c1ccccc1 (configuration not stated) | 2.42 | -4.57 | -0.22 | 95.6% | 92.6% | 1.81 | 0.1
Cc1ccc(OCCNC(=O)c2ccco2)cc1C | 0.475 | -5.61 | -1.46 | 102% | 101% | 1.63 | -1.46
CCCSCCCNC(=O)Cn1cc2c(n1)CCCCC2 | -3.9 | 5.24 | -2.42 | 94% | 93.2% | -0.37 | 3.05
